The values that follow come from ChEMBL document CHEMBL3779860, “A Designed Tryptophan- and Lysine/Arginine-Rich Antimicrobial Peptide with Therapeutic Potential for Clinical Antibiotic-Resistant Candida albicans Vaginitis” (J Med Chem, 2016).

In series [1] the test system is Mus musculus. The series can be described thus: Antiinflammatory activity in antibiotic resistant Candida albicans clinical isolate 08030809 induced mouse vaginitis model assessed as reduction in IL-1beta secretion in vaginal tissue at 50 ug administered as intravaginal instillation measured on day 10 by ELISA. The format is functional, Vagina. An outline of the steps: (§1)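 Same estradiol-primed mouse model, infected intravaginally with C. albicans 08030809 and treated by intravaginal instillation (20 µL/mouse). Vaginal canals excised on day 10 of treatment and homogenised in 0.9% NaCl. Supernatant taken after 2,000 g for 15 min. TNF-α, IL-6, IL-1β and IL-10 measured by ELISA. Mean ± SE of three independent experiments; unpaired t-test versus vehicle.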
(In general: An ELISA detects its analyte on a solid surface through an enzyme-linked reagent.)

Series [2] concerns Candida albicans. The series can be described thus: Effect on cell morphology in antibiotic resistant Candida albicans clinical isolate 08030809 assessed as cell membrane perforation at MIC to 2.5 times MIC after 30 mins by scanning electron microscopy. The format is functional, organism-based. In outline: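 Exponential-phase C. albicans 08030809 was washed in PBS and resuspended in Sabouraud medium. Cells were treated 30 min at 37°C alongside a vehicle control. They were then fixed in 2.5% glutaraldehyde (4°C, 2 h) and 1% osmium tetroxide, dehydrated through graded ethanol, freeze-dried from tert-butanol, gold-coated and imaged by SEM. Images are typical of three experiments.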

The subject of series [3] is Candida albicans. The series can be described thus: Antimicrobial activity against antibiotic resistant Candida albicans clinical isolate 08030809 assessed as clone count at MIC after 10 mins by colony counting assay (reference value: 102 +/- 11 CFU). The format is functional.
Series [4] relates to Mus musculus. Description: Antiinflammatory activity in antibiotic resistant Candida albicans clinical isolate 08030809 induced mouse vaginitis model assessed as reduction in IL-6 secretion in vaginal tissue administered as intravaginal instillation measured on day 10 by ELISA. The format is functional, organism-based. To be noted: Vagina. An outline of the steps: as §1
The test system of series [5] is Candida albicans. Description: Antimicrobial activity against antibiotic resistant Candida albicans clinical isolate 08030809 assessed as clone count at 10 times MIC after 3 hrs by colony counting assay (reference value: 3687 +/- 543 CFU). The format is functional.
In series [6] the test system is Candida albicans. The series can be described thus: Antimicrobial activity against antibiotic resistant Candida albicans clinical isolate 08030809 in mouse vaginitis model assessed as colony count in lavage liquid of vagina at 50 ug administered as intravaginal instillation measured on day 16. The format is functional.
A short description of series [7]: Hemolytic activity in human RBC after 30 mins. The format is ADME, cell-based, Erythrocyte. In outline: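 Serial dilutions were incubated with human erythrocytes for 30 min at 37°C. Supernatant absorbance was read at 540 nm after centrifugation. Hemolysis is expressed as % of the 1% Triton X-100 lysis value, pooled from three independent experiments. The highest concentration tested was 320 µg/mL.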

Series [8] relates to Candida albicans. The series can be described thus: Antimicrobial activity against antibiotic resistant Candida albicans clinical isolate 08032821 compound treated in NaCl solution measured after 36 hrs by disc diffusion method. The format is functional. The following applies: isolate 08032821, 36 h. In outline:
(§2)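 Salt-tolerance test: peptide at 2 mg/mL was prepared in sterile ddH2O, in 150 mM NaCl, or in PBS (150 mM NaCl, 2.7 mM KCl, 1.5 mM KH2PO4, 8 mM K2HPO4, pH 7.2). Anti-C. albicans activity was then assessed by inhibition zone on Sabouraud medium with 0.7% agar.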

The subject of series [9] is Candida albicans. Description: Antimicrobial activity against antibiotic resistant Candida albicans clinical isolate 08030809 in mouse vaginitis model assessed as decrease in colony count in lavage liquid of vagina at 50 ug administered as intravaginal instillation measured on day 11. The format is functional.
For series [10], the system named is Mus musculus. Description: Antiinflammatory activity in antibiotic resistant Candida albicans clinical isolate 08030809 induced mouse vaginitis model assessed as microabscess number in vaginal tissue at 50 ug administered as intravaginal instillation measured on day 6 by hematoxylin-eosin staining based microscopic method (reference value: 61). The format is functional, Vagina. In outline: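 Mice given weekly subcutaneous estradiol valerate (0.5 mg in 0.1 mL vegetable oil) 72 h before infection. Infected intravaginally with 20 µL of 10^7 CFU/mL C. albicans 08030809. Intravaginal instillation of 20 µL daily for 16 days. Vaginal canals excised after lavage, formalin-fixed, paraffin-embedded, HE-stained. Microabscesses counted per high-power field over 6 fields per section, three independent experiments.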

Series [11] deals with Candida albicans. The series can be described thus: Antimicrobial activity against antibiotic resistant Candida albicans clinical isolate 08032815 compound treated in NaCl solution measured after 36 hrs by disc diffusion method. The format is functional. The following applies: isolate 08032815, 36 h. In outline:
as §2
(In general: Agar diffusion results depend on both activity and mobility in agar.)

For series [12], the system named is Candida albicans. The series can be described thus: Antimicrobial activity against antibiotic resistant Candida albicans clinical isolate 08022710 after 16 hrs by broth dilution method. The format is functional. The following applies: isolate 08022710, 16 h. An outline of the steps:
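Broth microdilution in Sabouraud liquid medium. Samples are stocks in 0.9% NaCl, 10 µL added to 90 µL broth plus 100 µL of 2 × 10^5 CFU/mL yeast suspension. Incubated 16 h at 28°C, growth read by A600. MIC is the lowest concentration completely inhibiting growth; mean of three independent experiments.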

The test system of a further series is Escherichia coli. The series can be described thus: Antimicrobial activity against Escherichia coli ATCC 25922 assessed as inhibition of […] growth after 16 hrs by broth dilution method. The format is functional. The following applies: ATCC 25922, 16 h. In outline: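 Broth dilution in LB broth; 100 µL of 2 × 10^5 CFU/mL bacterial suspension plus 10 µL sample (stock series in 0.9% NaCl) in 90 µL broth, 37°C for 16 h. Growth read as A600; MIC is the lowest concentration completely inhibiting growth. Mean of three independent experiments run in duplicate.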
For orientation: In broth dilution the organism is exposed to a series of concentrations in liquid medium.

Calls of active or inactive are those of the source. The calls are words filed in the database; no cut-off is given here.

A word on the HC50: it is the concentration that lyses half of the red blood cells. Read a low HC50 as stronger haemolysis. By MIC is commonly meant the lowest concentration found to suppress growth.

On to H-VKRWKKWRWKWKKWV-NH2, for which the “inhibition (INH)” value in the series on Mus musculus [1] was found to be 63%; in the series on Candida albicans [9], 66%. In addition, the result in the series with Candida albicans [2] was Active. Also, the Activity with Candida albicans [3] was 15 CFU; in the series with Mus musculus [4], “Dose-dependent effect”; in the series on Candida albicans [5], 0 CFU; in the series with Candida albicans [6] it was 2.9 ×10³ CFU/ml; in the series with Mus musculus [10], 7. Besides, in series [7] (erythrocyte, 0.5 h), the HC10 was over 320 µg/mL. Moreover, in series [7] (red blood cells), the HC50 at 0.5 h was over 320 µg/mL. The MIC in the series with Candida albicans [8] was found to be 2.65 µg/mL; with Candida albicans [11], 2.79 µg/mL; against Candida albicans [12] it was 4.69 µg/mL; in the series with Escherichia coli it was 9.38 µg/mL.
